Data on three compounds can be found in ChEMBL document CHEMBL4257478, “Design, synthesis and evaluation of (R)-3-(7-(methyl(7H-pyrrolo[2,3-d]pyrimidin-4-yl)amino)-5-azaspiro[2.4]heptan-5-yl)-3-oxopropanenitrile as a JAK1-selective inhibitor” (Medchemcomm, 2018).

Some results are limits rather than exact numbers.

In data set [1] the target is T1, CYP2B6 (Homo sapiens, UniProt P20813).
T1 sequence (P20813 whole entry): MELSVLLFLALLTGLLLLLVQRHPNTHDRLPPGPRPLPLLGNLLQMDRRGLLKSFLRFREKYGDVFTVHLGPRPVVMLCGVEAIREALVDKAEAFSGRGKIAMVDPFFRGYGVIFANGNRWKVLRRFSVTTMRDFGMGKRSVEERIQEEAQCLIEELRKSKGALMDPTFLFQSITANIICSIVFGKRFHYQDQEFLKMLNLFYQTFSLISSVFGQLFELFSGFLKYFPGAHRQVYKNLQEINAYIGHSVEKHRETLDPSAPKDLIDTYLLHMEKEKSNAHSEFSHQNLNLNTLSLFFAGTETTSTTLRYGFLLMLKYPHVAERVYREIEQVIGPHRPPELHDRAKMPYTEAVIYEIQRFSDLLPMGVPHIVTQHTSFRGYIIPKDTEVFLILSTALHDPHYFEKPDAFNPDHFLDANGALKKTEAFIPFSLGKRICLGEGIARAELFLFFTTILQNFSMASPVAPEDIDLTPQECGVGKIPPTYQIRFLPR
Briefly: Inhibition of CYP2B6 in human liver microsomes assessed as remaining activity at 10 uM using bupropion as substrate preincubated for 5 mins followed by addition of NADPH regenerating system and measured after 15 mins by LC-MS/MS analysis relative to control. The following applies: probe bupropion, read-out: Activity. It is filed as ADME. In outline: (§1)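 Human liver microsomes (0.25 mg/mL) in 0.1 M phosphate buffer with test article at 0 or 10 μM and substrate cocktail, preincubated 5 min at 37 °C. Cocktail A: phenacetin 50 μM, coumarin 2.5 μM, S-mephenytoin 100 μM, dextromethorphan 5 μM, midazolam 2.5 μM. Cocktail B: bupropion 50 μM, amodiaquine 2.5 μM, tolbutamide 100 μM, chlorzoxazone 50 μM. NADPH system added, then 15 min at 37 °C; acetonitrile quench, LC-MS/MS.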

A short description of data set [2]: Efflux ratio of apparent permeability from basolateral to apical side over apical to basolateral side in human Caco2 cells at 25 uM. The following applies: Caco-2. It is filed as ADME, cell-based.
The target of data set [3] is T2, CYP1A2 (Homo sapiens, UniProt P05177).
T2 sequence (P05177 whole entry): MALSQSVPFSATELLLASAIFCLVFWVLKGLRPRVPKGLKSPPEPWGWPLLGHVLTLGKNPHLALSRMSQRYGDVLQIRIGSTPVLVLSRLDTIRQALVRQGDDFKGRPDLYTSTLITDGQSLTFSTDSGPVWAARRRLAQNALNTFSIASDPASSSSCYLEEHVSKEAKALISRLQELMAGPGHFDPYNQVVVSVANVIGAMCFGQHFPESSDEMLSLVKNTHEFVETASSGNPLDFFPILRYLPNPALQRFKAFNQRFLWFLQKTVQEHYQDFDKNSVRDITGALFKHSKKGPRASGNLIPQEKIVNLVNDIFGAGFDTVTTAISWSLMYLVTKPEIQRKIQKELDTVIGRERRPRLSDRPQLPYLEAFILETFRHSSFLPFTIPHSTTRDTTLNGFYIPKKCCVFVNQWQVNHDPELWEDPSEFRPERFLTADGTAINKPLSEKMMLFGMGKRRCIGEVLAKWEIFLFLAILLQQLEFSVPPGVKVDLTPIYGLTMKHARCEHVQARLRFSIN
Briefly: Inhibition of CYP1A2 in human liver microsomes assessed as remaining activity at 10 uM using phenacetin as substrate preincubated for 5 mins followed by addition of NADPH regenerating system and measured after 15 mins by LC-MS/MS analysis relative to control. The following applies: probe phenacetin, read-out: Activity. It is filed as ADME. In outline:
as §1

The target of data set [4] is CYP2D6 (Homo sapiens, UniProt P10635). The data set is described as follows: Inhibition of CYP2D6 in human liver microsomes assessed as remaining activity at 10 uM using dextromethorphan as substrate preincubated for 5 mins followed by addition of NADPH regenerating system and measured after 15 mins by LC-MS/MS analysis relative to control. The following applies: probe dextromethorphan, read-out: Activity. Format: ADME. In outline:
as §1

For data set [5], the target named is T3, CYP2A6 (Homo sapiens, UniProt P11509).
T3 sequence (P11509 whole entry): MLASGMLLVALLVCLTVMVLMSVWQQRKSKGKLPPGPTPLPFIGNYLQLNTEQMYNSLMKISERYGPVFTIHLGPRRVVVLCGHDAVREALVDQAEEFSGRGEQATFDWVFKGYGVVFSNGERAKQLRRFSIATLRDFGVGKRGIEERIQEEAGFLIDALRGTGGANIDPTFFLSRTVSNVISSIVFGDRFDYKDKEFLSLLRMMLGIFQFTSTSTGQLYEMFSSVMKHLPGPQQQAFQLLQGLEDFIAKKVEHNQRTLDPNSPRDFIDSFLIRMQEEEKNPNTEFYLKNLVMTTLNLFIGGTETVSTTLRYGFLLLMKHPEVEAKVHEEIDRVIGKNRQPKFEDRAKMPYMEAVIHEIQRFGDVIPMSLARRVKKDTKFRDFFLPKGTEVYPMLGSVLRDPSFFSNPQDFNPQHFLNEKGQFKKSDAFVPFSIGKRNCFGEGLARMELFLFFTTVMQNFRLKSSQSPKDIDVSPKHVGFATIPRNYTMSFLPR
Briefly: Inhibition of CYP2A6 in human liver microsomes assessed as remaining activity at 10 uM using coumarin as substrate preincubated for 5 mins followed by addition of NADPH regenerating system and measured after 15 mins by LC-MS/MS analysis relative to control. It is filed as ADME. As to conditions: probe coumarin, read-out: Activity. In outline: as §1

The nature of data set [6]: Metabolic stability in human plasma assessed as parent compound remaining at 10 uM after 30 mins by LC-MS/MS method. Format: ADME, cell-free. The following applies: read-out: Stability. In outline: (§2)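 Human plasma spiked with test article at 10 μM and incubated at 37 °C for 0, 30 and 120 min. Acetonitrile with chlorpropamide internal standard added, sample centrifuged at 4 °C, supernatant analysed by LC-MS/MS; result given as percent remaining.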

Data set [7] in a line: Metabolic stability in human plasma assessed as parent compound remaining at 10 uM after 120 mins by LC-MS/MS method. Format: ADME, cell-free. The following applies: read-out: Stability. In outline: as §2
The target in data set [8] is T4, CYP2C8 (Homo sapiens, UniProt P10632).
T4 sequence (P10632 whole entry): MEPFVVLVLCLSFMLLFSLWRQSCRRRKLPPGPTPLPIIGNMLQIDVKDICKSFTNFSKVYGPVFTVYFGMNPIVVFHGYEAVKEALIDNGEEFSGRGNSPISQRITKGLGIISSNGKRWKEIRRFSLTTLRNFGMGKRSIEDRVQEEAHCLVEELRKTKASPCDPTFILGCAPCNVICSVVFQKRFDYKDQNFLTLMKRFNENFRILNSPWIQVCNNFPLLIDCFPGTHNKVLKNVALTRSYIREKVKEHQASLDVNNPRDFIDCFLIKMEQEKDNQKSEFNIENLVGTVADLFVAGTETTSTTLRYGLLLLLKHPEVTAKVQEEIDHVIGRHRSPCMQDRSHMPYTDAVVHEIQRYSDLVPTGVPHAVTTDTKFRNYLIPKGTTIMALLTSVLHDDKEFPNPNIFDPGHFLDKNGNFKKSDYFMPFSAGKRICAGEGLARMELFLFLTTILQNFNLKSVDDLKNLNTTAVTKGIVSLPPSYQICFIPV
The data set is described as follows: Inhibition of CYP2C8 in human liver microsomes assessed as remaining activity at 10 uM preincubated for 5 mins followed by addition of NADPH regenerating system and measured after 15 mins by LC-MS/MS analysis relative to control. It is filed as ADME. As to conditions: read-out: Activity.

Sequence of CYP2D6 (P10635 whole entry): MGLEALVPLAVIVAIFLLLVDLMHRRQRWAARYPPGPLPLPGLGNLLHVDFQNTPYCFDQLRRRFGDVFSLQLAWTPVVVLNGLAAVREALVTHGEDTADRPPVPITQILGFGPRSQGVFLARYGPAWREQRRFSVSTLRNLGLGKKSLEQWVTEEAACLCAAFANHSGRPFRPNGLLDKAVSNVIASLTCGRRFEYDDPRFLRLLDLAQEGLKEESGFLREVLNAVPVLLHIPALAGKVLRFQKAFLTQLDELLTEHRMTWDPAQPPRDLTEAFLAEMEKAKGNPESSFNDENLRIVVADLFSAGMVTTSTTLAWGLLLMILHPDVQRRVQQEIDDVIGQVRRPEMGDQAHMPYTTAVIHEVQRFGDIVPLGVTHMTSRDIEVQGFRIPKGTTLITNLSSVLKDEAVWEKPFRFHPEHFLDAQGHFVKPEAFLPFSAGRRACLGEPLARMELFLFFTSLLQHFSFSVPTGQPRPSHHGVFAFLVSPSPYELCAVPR

In the case of `CN(c1ncnc2[nH]ccc12)[C@H]1CN(S(=O)(=O)c2cccc(C#N)c2)CC12CC2`, the activity at 0.25 h, 10 µM worked out at 92% in data set [1]; 65.7% in data set [3]; 90.3% in data set [4]; 87.2% in data set [5]; 66.2% in data set [8]. Moreover, the efflux ratio at 25 µM in data set [2] stood at 1.17. The remaining at 0.5 h, 10 µM in data set [6] was determined as 96.6%. Besides, the remaining at 2 h, 10 µM in data set [7] stood at 98.6%.
`CN(c1ncnc2[nH]ccc12)[C@H]1CN(C(=O)CC#N)CC12CC2`: the activity at 0.25 h, 10 µM came out at 91.5% in data set [1]; 92.5% in data set [3]; 91.6% in data set [4]; 92% in data set [5]; 81% in data set [8]. Further, the efflux ratio at 25 µM in data set [2] was 2.78. Also, in data set [6], the remaining at 0.5 h, 10 µM came to 95%. In addition, the remaining at 2 h, 10 µM in data set [7] worked out at 98.5%.
Take `CCS(=O)(=O)N1C[C@H](N(C)c2ncnc3[nH]ccc23)C2(CC2)C1`: the activity at 0.25 h, 10 µM is more than 100% in data set [1]; 99.9% in data set [3]; more than 100% in data set [4]; 96.7% in data set [5]; more than 100% in data set [8]. Moreover, in data set [2], the efflux ratio at 25 µM was determined as 1.01. For the same compound, in data set [6], the remaining at 0.5 h, 10 µM is more than 100%. In addition, in data set [7], the remaining at 2 h, 10 µM is more than 100%.
